Experimental findings from ChEMBL document CHEMBL5252671, “Design, synthesis and evaluation of the anti-breast cancer activity of 1,3-oxazolo[4,5-d]pyrimidine and 1,3-oxazolo[5,4-d]pyrimidine derivatives” (2023) are described below.

Common to all, as to type: functional
Test [1] relates to MCF7. The test is described as follows: Anticancer activity against human MCF7 cells measured at 48 hrs. Put shortly:
(§1)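 NCI DTP five-dose screen on the breast subpanel: compound at 0.01, 0.1, 1, 10 and 100 μM for 48 h. Cell density read by sulforhodamine B (protein content). GI50, TGI and LC50 were derived from the T, T0 and C optical densities using the NCI formulas.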

The subject of test [2] is MDA-MB-231. As to the kind of experiment: Antiproliferative activity against human MDA-MB-231 cells assessed as inhibition of cell growth at 1 X 10^-5 M measured for 48 hrs by sulforhodamine B assay relative to control. The settings on record: MDA-MB-231, 48 h, dose 1 10^-5M. An outline of the steps: (§2)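 NCI one-dose screen. Cells were seeded at 5000-40000/well in RPMI 1640 with 5% FBS and 2 mM L-glutamine and preincubated 24 h at 37 °C in 5% CO2. Compound was added at 10⁻⁵ M for 48 h. Cells were then fixed with 10% TCA, stained with sulforhodamine B, washed with 1% acetic acid, solubilized in 10 mM Tris and read as OD at 510 nm.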
For orientation: Sulforhodamine B stains cellular protein and so reports cell mass.

Test [3] relates to T47D. As to the kind of experiment: Anticancer activity against human T47D cells measured at 48 hrs. The following applies: for CC50: read-out: LC50 (the source's name). Put shortly: as §1
Test [4] relates to Hs-578T. The test is described as follows: Anticancer activity against human Hs-578T cells measured at 48 hrs. An outline of the steps:
as §1

In test [5] the test system is MCF7. As to the kind of experiment: Antiproliferative activity against human MCF7 cells assessed as inhibition of cell growth at 1 X 10^-5 M measured for 48 hrs by sulforhodamine B assay relative to control. The following applies: MCF7, 48 h, dose 1 10^-5M. An outline of the steps: as §2
The subject of test [6] is BT-549. As to the kind of experiment: Anticancer activity against human BT-549 cells measured at 48 hrs. Put shortly: as §1
Test [7] has as its system MDA-MB-231. The test is described as follows: Anticancer activity against human MDA-MB-231 cells measured at 48 hrs. An outline of the steps:
as §1

Test [8] relates to BT-549. As to the kind of experiment: Antiproliferative activity against human BT-549 cells assessed as inhibition of cell growth at 1 X 10^-5 M measured for 48 hrs by sulforhodamine B assay relative to control. The following applies: BT-549, 48 h, dose 1 10^-5M. Put shortly:
as §2

Test [9] has as its system T47D. As to the kind of experiment: Antiproliferative activity against human T47D cells assessed as inhibition of cell growth at 1 X 10^-5 M measured for 48 hrs by sulforhodamine B assay relative to control. The following applies: dose 1 10^-5M. An outline of the steps: as §2
Test [10] relates to Hs-578T. As to the kind of experiment: Antiproliferative activity against human Hs-578T cells assessed as inhibition of cell growth at 1 X 10^-5 M measured for 48 hrs by sulforhodamine B assay relative to control. The settings on record: dose 1 10^-5M. Put shortly:
as §2

In test [11] the test system is MDA-MB-468. The test is described as follows: Anticancer activity against human MDA-MB-468 cells measured at 48 hrs. Put shortly:
as §1

For test [12], the system named is MDA-MB-468. The test is described as follows: Antiproliferative activity against human MDA-MB-468 cells assessed as inhibition of cell growth at 1 X 10^-5 M measured for 48 hrs by sulforhodamine B assay relative to control. The settings on record: MDA-MB-468, 48 h, dose 1 10^-5M. An outline of the steps: as §2

Consider `Cc1ccc(-c2nc3nc(-c4ccc(Br)cc4)nc(N4CCCNCC4)c3o2)cc1`, for which the GI50 in [1] is 1.78 µM; in test [3] it was 3.06 µM; in test [4], 17.2 µM; in test [6], 16 µM; in [7] it was 1.93 µM; in test [11], 3.98 µM. Moreover, the LC50 (concentration giving 50% net cell kill) was determined as 6.91 µM in test [1], 75 µM in test [6] and 52.5 µM in [11]. Moreover, the TGI in [1] was 3.51 µM; in test [3] it was 13.9 µM; in test [4], 37.1 µM; in test [6], 34.6 µM; in test [7], 4.05 µM; in [11], 15.9 µM. Moreover, the inhibition at 10 µM in [2] is 157%; in test [5], 176%; in test [8], 1%; in test [9], 108%; in test [10] it was 130%; in [12], 165%. Also, the CC50 in [3] stood at 65.5 µM. In [4], the LC50 (50% lethal concentration) was determined as 80.2 µM. In test [7], this compound registered an LC50 (concentration killing 50% of starting cells) of 8.5 µM.

For the compound `c1ccc(-c2nc(N3CCNCC3)c3nc(-c4ccccc4)oc3n2)cc1`, the GI50 in [1] was 1.7 µM; in test [3], 1.94 µM; in test [4], 1.87 µM; in test [6], 1.67 µM; in test [7], 1.67 µM; in test [11], 1.93 µM. The results for the LC50 (concentration giving 50% net cell kill) in [1], in [6] and in test [11] were 7.54 µM, 6.27 µM and 6.94 µM, respectively. In addition, the TGI in test [1] is 3.58 µM; in [3], 4.19 µM; in [4], 4.11 µM; in [6], 3.24 µM; in [7] it was 3.2 µM; in test [11], 3.66 µM. Further, the inhibition at 10 µM in test [2] was found to be 181%; in test [5] it was 169%; in test [8], 3%; in test [9], 157%; in [10] it was 11%; in test [12], 137%. In test [4], this compound yielded an LC50 (50% lethal concentration) of 9.05 µM. Also, in test [7], the LC50 (concentration killing 50% of starting cells) was found to be 6.13 µM.

On to `c1ccc(-c2nc(N3CCCNCC3)c3nc(-c4ccccc4)oc3n2)cc1`, for which the GI50 in [1] was determined as 1.67 µM; in test [3], 1.78 µM; in [4], 1.86 µM; in test [6] it was 1.78 µM; in test [7], 1.72 µM; in [11], 1.72 µM. In addition, the values for the LC50 (concentration giving 50% net cell kill) in [1] and in [11] were 6.67 µM and 6.57 µM, respectively. The TGI in test [1] worked out at 3.34 µM; in test [3] it was 3.64 µM; in test [4] it was 3.94 µM; in [6] it was 3.29 µM; in test [7], 3.21 µM; in [11], 3.37 µM. In addition, the inhibition at 10 µM in [2] stood at 103%; in test [5], 167%; in test [8], 5%; in test [9] it was 53%; in test [10], 16%; in test [12], 153%. In addition, the CC50 in test [3] amounted to 7.42 µM. For the same compound, in [4], the LC50 (50% lethal concentration) worked out at 8.34 µM. In test [7], this compound yielded an LC50 (concentration killing 50% of starting cells) of 5.99 µM.

As to `Cc1ccc(-c2nc(N3CCNCC3)c3oc(-c4ccc(C)cc4)nc3n2)cc1`, the GI50 in test [1] came to 1.72 µM; in test [3], 11.4 µM; in [4], 2.27 µM; in [6], 1.71 µM; in [7], 1.74 µM; in [11], 2.13 µM. Besides, the values for the LC50 (concentration giving 50% net cell kill) in test [1], in test [6] and in [11] were 7.86 µM, 6.48 µM and 13.5 µM, respectively. Also, the TGI was 3.68 µM in test [1]; 37.4 µM in [3]; 5.83 µM in test [4]; 3.32 µM in test [6]; 3.44 µM in test [7]; 4.77 µM in test [11]. Moreover, the inhibition at 10 µM in test [2] is 172%; in test [5], 173%; in test [8] it was 17%; in [9] it was 63%; in [10] it was 1%; in [12] it was 133%. The CC50 in [3] was more than 100 µM. Besides, in test [4], the LC50 (50% lethal concentration) was more than 100 µM. Also, in [7], the LC50 (concentration killing 50% of starting cells) worked out at 6.81 µM.

For `Cc1ccc(-c2nc3nc(-c4ccc(Cl)cc4)nc(N4CCCNCC4)c3o2)cc1`, the GI50 in test [1] stood at 1.7 µM; in test [3], 1.94 µM; in [4], 1.93 µM; in [6], 1.9 µM; in test [7], 1.87 µM; in test [11], 1.78 µM. The LC50 (concentration giving 50% net cell kill) in test [1] is 6.75 µM; in test [6], 6.86 µM; in test [11] it was 6.59 µM. The concentration for total growth inhibition (TGI) in test [1] turned out to be 3.39 µM; in test [3], 4.14 µM; in test [4], 4.17 µM; in test [6], 3.61 µM; in test [7], 3.37 µM; in [11], 3.42 µM. For the same compound, the inhibition at 10 µM worked out at 176% in test [2]; 179% in [5]; 1% in test [8]; 136% in test [9]; 151% in test [10]; 154% in [12]. Also, in test [3], the CC50 is 8.84 µM. The LC50 (50% lethal concentration) in test [4] was determined as 9.02 µM. The compound also registered an LC50 (concentration killing 50% of starting cells) in test [7] of 6.21 µM.

In the case of `Cc1ccc(-c2nc3nc(-c4ccccc4)nc(N4CCCNCC4)c3o2)cc1`, the GI50 in test [1] came to 1.48 µM; in test [3], 1.72 µM; in test [4], 1.83 µM; in [6] it was 1.63 µM; in test [7], 1.81 µM; in test [11] it was 1.59 µM. Further, the LC50 (concentration giving 50% net cell kill) is 8.29 µM in test [1], 6.25 µM in test [6] and 7.04 µM in test [11]. For the same compound, the TGI in test [1] was found to be 3.5 µM; in [3] it was 3.5 µM; in test [4] it was 4.02 µM; in test [6], 3.19 µM; in test [7], 3.32 µM; in [11], 3.35 µM. Moreover, the inhibition at 10 µM in test [2] turned out to be 187%; in test [5] it was 178%; in test [8], 72%; in test [9], 145%; in test [10], 118%; in [12], 168%. Further, the CC50 in test [3] is 7.1 µM. The LC50 (50% lethal concentration) in test [4] was found to be 8.85 µM. The compound further displayed an LC50 (concentration killing 50% of starting cells) in test [7] of 6.1 µM.

Take `c1ccc(-c2nc(N3CCCNCC3)c3oc(-c4ccccc4)nc3n2)cc1`: the GI50 came to 1.41 µM in test [1]; 1.69 µM in test [3]; 1.86 µM in test [4]; 1.73 µM in test [6]; 1.56 µM in [7]; 1.48 µM in test [11]. The LC50 (concentration giving 50% net cell kill) in test [1] was determined as 5.69 µM; in test [6] it was 5.86 µM; in test [11], 5.54 µM. The TGI came out at 2.83 µM in test [1]; 3.48 µM in [3]; 4.13 µM in [4]; 3.18 µM in test [6]; 2.97 µM in [7]; 2.87 µM in test [11]. Moreover, the inhibition at 10 µM in test [2] came to 180%; in [5], 132%; in test [8], 126%; in test [9], 123%; in [10], 131%; in [12], 171%. Moreover, the CC50 in test [3] is 7.15 µM. In addition, the LC50 (50% lethal concentration) in [4] amounted to 9.16 µM. In test [7], this compound yielded an LC50 (concentration killing 50% of starting cells) of 5.65 µM.

Take `Cc1ccc(-c2nc3nc(-c4ccccc4)nc(N4CCNCC4)c3o2)cc1`: the GI50 in test [1] was 0.33 µM; in test [3] it was 0.35 µM; in [4] it was 2.02 µM; in [6], 1.72 µM; in [7], 0.26 µM; in [11], 0.29 µM. Also, the values for the LC50 (concentration giving 50% net cell kill) in [1], in test [6] and in test [11] were 5.74 µM, 5.99 µM and 4.84 µM, respectively. In addition, the TGI in test [1] amounted to 1.45 µM; in test [3], 1.51 µM; in [4], 4.22 µM; in test [6], 3.2 µM; in test [7] it was 0.67 µM; in test [11] it was 1.18 µM. Moreover, the inhibition at 10 µM worked out at 179% in [2]; 166% in [5]; 172% in [8]; 168% in [9]; 151% in [10]; 187% in [12]. In test [3], the CC50 stood at 6.33 µM. In test [7], this compound came in with an LC50 (concentration killing 50% of starting cells) of 2.61 µM.

For orientation: GI50 means the concentration that inhibits growth by half. In general, TGI refers to the concentration giving total growth inhibition. A higher TGI goes with lower sensitivity of the cells. As usually defined, the inhibition is the drop in the measured response relative to a control, in per cent.
